# Test results: ChEMBL document CHEMBL4513216, “Probing the Open Global Health Chemical Diversity Library for Multistage-Active Starting Points for Next-Generation Antimalarials” (ACS Infect Dis, 2020)
# Experiment: Toxicity liver stage against HepG2, at 10uM
# Format: cell-based
# Design: test concentration 10 uM, cell line HepG2-A16-CD81EGFP
# Conditions: human, HepG2-A16-CD81EGFP cells; read-out: INHIBITION
# How it was run: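 Uninfected HepG2-A16-CD81EGFP cells, 3 × 10^3 per well, 1536-well, plated on prespotted compound at 10 μM final, parasite-free screening media added to match infected plates; puromycin 10 μM positive, DMSO 0.5% negative; run in parallel with 48 h PbLuc assay at 37 °C, 5% CO2; viability by CellTiter-Glo luminescence, normalized to controls.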
row,SMILES,cytotoxicity at 10 µM [%]
1,O=C(C1CC(=O)N(C2CCCC2)C1)N1CCN(CCn2cccc2)CC1 (centres undefined),12.8
2,CCOc1ccc(S(=O)(=O)NCCCc2ccc(N(C)C)cc2)cc1F,-5.67
3,Cc1c(C(C)N)cnn1-c1cccc2ccccc12 (centres undefined),10.7
4,CC(NC(=O)Nc1ccc(-c2csnn2)cc1)C(=O)NC(C)(C)C (centres undefined),9.11
5,CCCn1[nH]c(CNc2cccc(Cl)c2)nc1=O,0.566
6,Cn1cccc1C(=O)N1CC[C@H]2[C@H]1CCN2CC1CC1,-3.86
7,Cn1cc(CN(Cc2ccccc2)CC(O)c2cccs2)cn1 (centres undefined),-8.59
8,COC(=O)c1cccc(C(=O)N2CCCCC2CCn2ccnc2C)c1 (centres undefined),14.5
9,Cc1cccc(CN2CCC(c3nnc(-c4scnc4C)o3)CC2)c1,-3.8
10,Cc1nc(CN2CCCC(CCc3ccccc3C)C2)c[nH]1 (centres undefined),-1.35
11,C[C@H]1C[C@@H]2CCN(C(=O)c3ccccn3)C[C@H]2O1,4.17
12,CN(CCCOc1ccccc1)Cc1nccn1C,2.07
13,CC(C(=O)NCc1ccc(N2CCNC(=O)C2)cc1)n1cncn1 (centres undefined),-9.21
14,Cc1[nH]c(=O)[nH]c(=O)c1CN1CCCC(CCc2ccccc2)C1 (centres undefined),-11.4
15,Cc1nc(C)n(CC2CCCCN2CC(=O)Nc2c(C)n[nH]c2C)n1 (centres undefined),-12.7
16,COc1ccc(-n2nnc(C(=O)NC(C)C)c2C2CC2)cc1,-14.7
17,c1ccn2c(SCC3CN=C(N4CCOCC4)S3)ncc2c1 (centres undefined),11.8
18,CC(C)c1nc(CN2CCOC(CNc3cccnn3)C2)cs1 (centres undefined),-2.93
19,Cc1ccc(NS(=O)(=O)c2c[nH]c3ncccc23)nc1,6.43
20,Cc1ccc(C(=O)N2CCN(C)C3(CCC(=O)N(C)CC3)C2)c(F)c1 (centres undefined),-1.68
21,Cc1ccc(C(=O)N2CCO[C@H]3[C@H](OCCN(C)C)CC[C@@H]32)o1,-145
22,COc1cccc(CN2CCC3(CCN(c4ncc(C)cn4)CC3)C2)c1,-6.5

row,SMILES,cytotoxicity at 10 µM [%]
1,CNC(=O)C1(CCCc2ccccn2)CCN1Cc1coc(C)n1 (centres undefined),19.7
2,Cc1ccc(C2CCCN(S(=O)(=O)N3CCOCC3)C2)nc1 (centres undefined),4.25
3,CCCc1nc(C)c(C(=O)NCc2ccc(C)n2C)s1,16.5
4,O=C1COC2(CCN(Cc3ccsc3)CC2)CN1,-3.46
5,CC(C)n1cc(CN2CCCN(C(=O)CC3CCCO3)CC2)cn1 (centres undefined),-12.4
6,Cc1ccc(NC2CCN(C(=O)c3cc(C(N)=O)cs3)CC2)nn1,2.94
7,CCc1nc(C#N)c(N2CCC(c3nc(-c4ccccc4)no3)CC2)o1,0.689
8,CC(=O)N(Cc1noc(C2CC2)n1)C1CCN(Cc2cc(C)on2)C1 (centres undefined),-6.08
9,CC1(C(N)=O)CN(CC2CCC2)CCO1 (centres undefined),2.04
10,CCn1c(C)cc(C(=O)N2CCc3nnc(N)cc3C2)c1C,-12.2
11,CC(=O)N1CCC1c1cc(N2CCSCC2)nc(C)n1 (centres undefined),6.53
12,CCOCC(=O)NCC1CCN(Cc2ccsc2)CC1,11.1
13,Cc1noc(CCCC(=O)N(CCC(=O)O)Cc2ccc(F)c(F)c2)n1,-11.3
14,CC(=O)c1cnc(NCCc2csc(-c3cnccn3)n2)nc1C,6.09
15,Cc1ncsc1C(=O)NC1CCN(Cc2ccc(C(F)(F)F)cc2)CC1,15.5
16,CC(C)CNC(=O)Nc1ccc(CN2CCOC2=O)cc1,10.2
17,O=C(Nc1nc(-c2ccccc2)ns1)N1CC[C@H](O)C1,10.5
18,O=c1[nH]c(N2CCCCC2)nc2c1CCN(Cc1cccnc1)C2,-3.07
19,CNC(=O)C1(c2cnccn2)CCCN1C(=O)c1cccnc1OC (centres undefined),-8.55
20,Cc1cc(C)cc(NCCC(=O)NCc2cccnc2N(C)C)c1,-0.211
21,CC(C)(C)c1coc([C@@H]2COCCN2Cc2cnc3ccccc3c2)n1,10.9
22,CCN(Cc1ccncc1)CC1(O)CCN(C(=O)c2cnn(C)c2)C1 (centres undefined),-26.9

row,SMILES,cytotoxicity at 10 µM [%]
1,CCc1cn[nH]c1C1CCCN(C(=O)c2cc(C#N)c(=O)[nH]c2C)C1 (centres undefined),-1.3
2,c1cnc2[nH]c(C3CCCC3)c(CN3CCOCC3)c2c1,-1.06
3,O=C(C1CCSCC1)N1CCC2(CC1)COC(COCC1CC1)C2 (centres undefined),2.56
4,Cc1ccc(NC(=O)c2nc(N3CCCCC3)ncc2Cl)cc1I,-0.906
5,CCC(CNC(=O)COC)Oc1cccc(F)c1 (centres undefined),-44.6
6,Cc1nnc(SCCCNC(=O)c2ccc3c(c2)OCO3)s1,8.8
7,CC(C)CN1CC(C(=O)NCc2cccnc2-n2cccn2)CC1=O (centres undefined),-1.04
8,Fc1cnc(N2CCCC3(COCCN(c4nccs4)C3)C2)nc1 (centres undefined),1.43
9,COCc1nc(C(=O)N2CCCC2c2ccncc2)cs1 (centres undefined),-11.4
10,c1cncc(-c2ccc3c(c2)C2(CC3)CCN(c3nncs3)CC2)c1,13.1
11,Cc1ccc(F)c(OC2(C(=O)O)CCN(C(=O)N3CCCC3)CC2)c1,-3.94
12,c1csc(CN2CCC3(CC2)CCN(CC2CC2)CC3)n1,3.17
13,CC(C)N1[C@H](Cn2cncn2)C[C@@H]2CN(c3ncccn3)CC[C@@H]21,3.17
14,CS(=O)(=O)N1CCC2(CC1)CC(Oc1ccccn1)CO2 (centres undefined),-150
15,Cc1ccc(CCC(=O)N2CCOCC2c2ncon2)c(C)c1 (centres undefined),-6.76
16,CCOc1ccc(NC(=O)c2cccc(OC)c2OC)cc1,1.64
17,Cc1noc(C)c1NS(=O)(=O)c1cc(Cl)c(Cl)c(C(=O)O)c1,4.86
18,O=C(Cc1c[nH]c2ncccc12)NCC(O)c1ccccc1F (centres undefined),-3.43
19,COCCN1Cc2nccn2CC(COCc2csc(C)n2)C1 (centres undefined),6.22
20,CC(C)[C@H]1CN(c2cnccn2)C[C@@H]1NC(=O)C1(C#N)CCOCC1,-6.35
21,CCc1ccc(CN2CCC(CNC(=O)c3ccc(C)nc3)C2)nc1 (centres undefined),7.78
22,COc1cccc(CNC(=O)c2nc3c(o2)CN(C(=O)N(C)C)C3)c1,-1.68

row,SMILES,cytotoxicity at 10 µM [%]
1,O=C1CCCc2[nH]c(=O)c(C(=O)N(CC3CCCCC3)C3CC3)cc21,-2.56
2,CNC(=O)[C@@]12CCO[C@@H]1CCN(S(=O)(=O)c1cc(C)cc(C)c1)C2,-73.5
3,CCC[C@H]1CN(S(C)(=O)=O)C[C@@H]1NC(=O)c1ccc(COC)cc1,1.1
4,COc1ccc(CN2CCn3cc(CN4CCN(C)CC4)nc3C2)cc1,-0.00161
5,O=C(NCCCn1cccn1)C1(c2ccc(Br)cc2)CC1,-0.0323
6,COc1cccc(-c2cc(C(=O)N3N=C(C)CC3(O)C(F)(F)F)[nH]n2)c1 (centres undefined),5.97
7,NC(=O)CNC(c1ccccc1)c1ccccc1,-10.5
8,O=C(CN1CCOCC1)N1CCC(c2cc(N3CCCC3)ncn2)CC1,3.6
9,COc1ccccc1N1CCN(C(=O)c2ccnc(N(C)C)c2)CC1,84.2
10,CCN1CC(C(=O)NCCc2csc(-c3ccncc3)n2)CCC1=O (centres undefined),-11.3
11,O=C(NC1CCC1)[C@H]1C[C@H]2CN(S(=O)(=O)c3ccccc3)C[C@@H]1O2,-9.02
12,O=C1CSCN1CC(=O)N1CCCC1c1nc2ccccc2s1 (centres undefined),-12.7
13,CS(=O)(=O)c1ccc(OCCNCc2ccc(F)cc2F)cc1,-8.25
14,Cc1cc2nc(C(C)C)cc(NC(C)c3nncn3C)n2n1 (centres undefined),2.83
15,O=C(CSC1=NS(=O)(=O)c2cc(F)ccc2N1)Nc1cccc(Cl)c1,3.92
16,Cc1cnn(CCNCc2ccccc2Oc2cccnc2)c1,6.33
17,Cc1ccc(N2CCCN(C(=O)c3cccc4c3ccn4C)CC2)nn1,0.983
18,CC(C)n1ccc(C(=O)NCC(O)c2c(Cl)cccc2Cl)n1 (centres undefined),1.81
19,OCCCc1nncn1-c1cccc(C(F)(F)F)c1,6.74
20,Cc1nc(C2CCN(C)CC2)cc(N2CCOc3ccc(Cl)cc3C2)n1,-5.12
21,c1ccc(-c2nc(CN3CCc4c(ncn4C4CC4)C3)cs2)cc1,-8.65
22,O=C(CCc1ccco1)N1CCCN(Cc2cscn2)CC1,3.28

row,SMILES,cytotoxicity at 10 µM [%]
1,c1ccc(CN2CCCn3nnc(Cn4cccc4)c3C2)nc1,8.37
2,O=C1CCNc2cc3c(cc2CN1CC1CC1)OCO3,-5.83
3,N#Cc1ccc(CNC(=O)NC2CCN(CC(F)F)CC2)cc1,-6.96
4,CC(O)c1cn(CC2CCN(C(=O)c3cccc(N(C)C)c3)CC2)nn1 (centres undefined),-0.412
5,Cc1ccoc1C(=O)N1CC[C@H]2C[C@H](c3nnc(C4CC4)o3)O[C@@H]2C1,-105
6,CC(C)C1CN(S(=O)(=O)c2ccc(C#N)cc2)CCS1 (centres undefined),6.88
7,N#Cc1ccccc1CN1CCC(c2nccn2CC2CCC2)CC1,-10.1
8,CN(C)C(=O)COC[C@]12COC[C@H]1CN(Cc1ccccc1)C2,-5.78
9,CSCc1nc(CNC(=O)C2CCCN(CC(N)=O)C2)cs1 (centres undefined),-7.82
10,COc1ccccc1S(=O)(=O)N1CCC2(CC1)OCCCC2O (centres undefined),0.0773
11,Cc1cc2[nH]c(CN3CCOC(Cc4ccccc4)C3)cc(=O)n2n1 (centres undefined),-24.1
12,COCCc1noc(CN2CC(n3nc(C)cc3C)C2)n1,-1.76
13,O=S(=O)(NCc1ccccc1)NCc1nc(-c2ccncc2)n[nH]1,14.3
14,Cn1cccc1C(=O)N1CCC2(CC1)CN(c1ccccc1)C(=O)CO2,-79.1
15,CCn1ccnc1CN1CCN(C(C)C(=O)NCC(F)(F)F)CC1 (centres undefined),9.73
16,Cn1cc(C2CCCN2C(=O)c2cn(-c3ccccc3)nn2)cn1 (centres undefined),-24
17,CS(=O)(=O)N1C[C@@H]2C[C@H](C(=O)N3CCOCC3)[C@H](C1)O2,-2.92
18,Cn1cccc1C(=O)NC[C@]12COC[C@H]1CN(Cc1nccs1)C2,-2.74
19,CC(=O)N1CCC(NC2(Cc3cc(C(C)(C)O)on3)COC2)CC1,-1.09
20,Cn1cc(CNS(=O)(=O)c2cc(F)ccc2F)cn1,-0.439
21,Cn1c(SCC(O)COCc2ccc(Cl)cc2)nnc1C1CC1 (centres undefined),14
